Assay results: ChEMBL document CHEMBL2146426, “Antitubercular nitrofuran isoxazolines with improved pharmacokinetic properties” (Bioorg Med Chem, 2012)
In brackets after ≈: the same amount, converted by molar mass.

Columns and labels:
[1] = Plasma protein binding in mouse at 10 uM after 4 hrs by LC/MS analysis; assay type: ADME, cell-free; details: read-out: PPB (converted)
Summary of the method: (§1)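 Compound at 10 µM (0.1% DMSO) in mouse or human plasma. Rapid equilibrium dialysis (MWCO 8K) against DPBS pH 7.4, 4 h at 37°C with orbital shaking. Both chambers matrix-matched, precipitated with acetonitrile containing warfarin internal standard, quantified by LC–MS. %Free = buffer/plasma × 100; %Bound = 100 − %Free.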

[2] = Volume of distribution in Sprague-Dawley rat at 10 mg/kg, iv; assay type: ADME, organism-based; parameters: dose 10 mg/kg, route intravenous; details: in vivo
Summary of the method: (§2)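 Rats, n=5, given 10 mg/kg IV via femoral vein catheter. Vehicle was 2% ethanol/saline or 30% DMSO/30% propylene glycol/20% PEG 3000/20% saline, depending on compound. Plasma sampled 0–48 h and urine collected in intervals to 48 h; both assayed by LC-MS/MS after acetonitrile precipitation. Non-compartmental analysis: CL = dose/AUC0-∞; fe = cumulative unchanged urinary amount/dose.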

Vero = assay: Cytotoxicity against african green monkey Vero cells after 72 hrs by MTT assay; assay type: cell-based; details: Chlorocebus sabaeus
Summary of the method: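 Vero cells in DMEM with 10% FBS, seeded at ~10% confluency and left to adhere overnight. Two-fold serial dilutions applied for 72 h at 37°C, 5% CO2. MTT read-out at 570 nm after overnight solubilization.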

[3] = Apparent permeability of the compound from apical to basal side of human Caco2 cells at 50 umol/L after 2 hrs by UPLC/MS analysis; assay type: ADME, cell-based; details: Caco-2
Summary of the method: (§3)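 Caco-2 monolayers grown 7 days on Transwell inserts, washed with HBSS/HEPES pH 7.4. Compound at 50 µmol/L added apically or basolaterally, then 2 h at 37°C. Receiver side sampled and quantified by UPLC/MS. Papp = (dQ/dt)/(A×C0), triplicates.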

[4] = Apparent permeability of the compound from basal to apical side of human Caco2 cells at 50 umol/L after 2 hrs by UPLC/MS analysis; assay type: ADME, cell-based; details: Caco-2; summary of the method: as §3
[5] = Half life in mouse liver microsomes; assay type: ADME, Microsome
Summary of the method: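 Mouse liver microsomes at 0.6381 mg/mL protein in 0.1 M potassium phosphate pH 7.4 with EDTA. Reaction started with NADPH regenerating system at 37°C; six time points including 0, triplicate wells. Quenched in cold acetonitrile with warfarin internal standard, analysed by LC–MS. Half-life from a first-order least-squares fit.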

[6] = Half life in human liver microsomes; assay type: ADME, Microsome
[7] = Plasma protein binding in human at 10 uM after 4 hrs by LC/MS analysis; assay type: ADME, cell-free; details: read-out: PPB (converted); summary of the method: as §1
Rattus norvegicus [8] = assay: Toxicity in Sprague-Dawley rat assessed as mortality at 100 mg/kg, po; assay type: organism-based; parameters: dose 100 mg/kg, route oral; details: in vivo
Summary of the method: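 Observed during rat oral pharmacokinetic study (n=5). Overnight-fasted animals, water ad libitum, received 100 mg/kg by oral gavage. Vehicle was compound-dependent: 2% methanol (sonicated), 60:40 PEG 3000/water, or 10% vitamin E TPGS. Animals followed with sampling to 48 h.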

[9] = Half life in Sprague-Dawley rat at 10 mg/kg, iv; assay type: ADME, organism-based; parameters: dose 10 mg/kg, route intravenous; details: in vivo; summary of the method: as §2
Rattus norvegicus [10] = assay: Toxicity in Sprague-Dawley rat assessed as seizures at 10 mg/kg, iv; assay type: organism-based; parameters: dose 10 mg/kg, route intravenous; details: in vivo
Summary of the method: (§4)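 Observed during rat IV pharmacokinetic study (n=5). Single 10 mg/kg dose via femoral vein catheter, flushed with heparinized locking solution. Vehicle was 2% ethanol/saline or 30% DMSO/30% propylene glycol/20% PEG 3000/20% saline. Animals followed with serial blood sampling to 48 h.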

[11] = Clearance in Sprague-Dawley rat at 10 mg/kg, iv; assay type: ADME, organism-based; parameters: dose 10 mg/kg, route intravenous; details: in vivo; summary of the method: as §2
Bacillus anthracis = assay: Antibacterial activity against Bacillus anthracis Sterne 34F2 after overnight incubation by microbroth dilution technique; assay type: functional
Summary of the method: (§5)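 Non-mycobacterial strains: two-fold serial dilutions in broth by CLSI microbroth dilution. Inoculum about 10^5 cfu/mL; top final drug concentration 200 µg/mL. Aerobic incubation at 37°C overnight. MIC read visually as the lowest concentration with no visible growth.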

[12] = Cmax in Sprague-Dawley rat at 10 mg/kg, iv; assay type: ADME, organism-based; parameters: dose 10 mg/kg, route intravenous; details: in vivo; summary of the method: as §2
Rattus norvegicus [13] = assay: Oral bioavailability in Sprague-Dawley rat at 100 mg/kg; assay type: ADME, organism-based; details: in vivo
Summary of the method: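 Fasted rats, n=5, dosed 100 mg/kg by oral gavage. Vehicle was 2% methanol, 60:40 PEG 3000/water or 10% vitamin E TPGS, depending on compound. Plasma sampled to 48 h and assayed by LC-MS/MS. F = (AUCoral×DoseIV)/(AUCIV×Doseoral), referenced to 10 mg/kg IV.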

Streptococcus pyogenes = assay: Antibacterial activity against Streptococcus pyogenes ATCC 700294 after overnight incubation by microbroth dilution technique; assay type: functional
Summary of the method: (§6)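 Two-fold serial broth dilutions per CLSI; inoculum about 10^5 CFU/mL; top final drug concentration 200 µg/mL; incubated aerobically overnight at 37°C. MIC read visually as the lowest concentration with no visible growth.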

[14] = Drug excretion in Sprague-Dawley rat urine at 10 mg/kg, iv; assay type: ADME, organism-based; parameters: dose 10 mg/kg, route intravenous; details: read-out: Drug excretion; summary of the method: as §2
Rattus norvegicus [15] = assay: Toxicity in Sprague-Dawley rat assessed as mortality at 10 mg/kg, iv; assay type: organism-based; parameters: dose 10 mg/kg, route intravenous; details: in vivo; summary of the method: as §4
Staphylococcus aureus = assay: Antibacterial activity against Staphylococcus aureus ATCC 29213 after overnight incubation by microbroth dilution technique; assay type: functional; summary of the method: as §6
[16] = AUC (0 to infinity) in Sprague-Dawley rat at 10 mg/kg, iv; assay type: ADME, organism-based; parameters: time infinity, dose 10 mg/kg, route intravenous; details: plasma; summary of the method: as §2
[17] = Solubility of the compound at pH 7.4 after 18 hrs by UV spectrometry; assay type: physicochemical; details: buffer, pH 7.4
Summary of the method: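 10 mM DMSO stocks diluted 100-fold in system solution buffer pH 7.4 and held 18 h at room temperature. Filtered, diluted 1:1 with isopropanol and measured by UV (230–500 nm). Compared against a 600-fold diluted reference in buffer/isopropanol. Triplicates.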

Escherichia coli = assay: Antibacterial activity against Escherichia coli K12 after overnight incubation by microbroth dilution technique; assay type: functional; details: K-12; summary of the method: as §5
Enterococcus faecalis = assay: Antibacterial activity against Enterococcus faecalis ATCC 3186 after overnight incubation by microbroth dilution technique; assay type: functional; summary of the method: as §6
Bacillus subtilis = assay: Antibacterial activity against Bacillus subtilis ATCC 23857 after overnight incubation by microbroth dilution technique; assay type: functional; summary of the method: as §5
Streptococcus pneumoniae = assay: Antibacterial activity against Streptococcus pneumoniae DAW27 after overnight incubation by microbroth dilution technique; assay type: functional; summary of the method: as §6

SMILES | fraction unbound at 4 h, 10 µM [1] | Vd [2] [L/kg] | IC50 (Vero) [µg/mL] | Papp A→B at 2 h, 50 µM [3] [×10⁻⁶ cm/s] | Papp B→A at 2 h, 50 µM [4] [×10⁻⁶ cm/s] | half-life [5] [min] | half-life [6] [min] | fraction unbound at 4 h, 10 µM [7] | Activity (Rattus norvegicus [8]) | half-life [9] [min] | Activity (Rattus norvegicus [10]) | clearance [11] [mL/min/kg] | MIC (Bacillus anthracis) [µg/mL] | MIC (Streptococcus pyogenes) [µg/mL] | MIC (Staphylococcus aureus) [µg/mL] | solubility at 18 h [17] [µg/mL] | MIC (Escherichia coli) [µg/mL] | MIC (Enterococcus faecalis) [µg/mL] | MIC (Bacillus subtilis) [µg/mL] | MIC (Streptococcus pneumoniae) [µg/mL] | further results
O=[N+]([O-])c1ccc(C2=NOC(c3ccc(N4CCOCC4)nc3)C2)o1 (stereo not drawn) | 0.047 | 2.86 | 3.2 (≈ 9.29 µM) | 6.47 | 14.2 | 73.8 | 202 | 0.033 | Non-toxic | 43.2 | Non-toxic | 50.3 | 25 (≈ 72.6 µM) | 25 (≈ 72.6 µM) | 12.5 (≈ 36.3 µM) | 14.1 (≈ 40.9 µM) | > 200 | – | – | – | Cmax [12]: 2730 ng/mL; F (Rattus norvegicus [13]): 47.9%; dose excreted [14]: 0.02%; Activity (Rattus norvegicus [15]): Non-toxic; AUC(0-inf) [16]: 3360 ng·h/mL
O=[N+]([O-])c1ccc(C2=NOC(c3ccc(N4CCOCC4)cc3)C2)o1 (stereo not drawn) | 0.036 | 35 | 2.9 (≈ 8.45 µM) | 17.2 | – | – | – | 0.038 | Non-toxic | 143 | Non-toxic | 108 | 12.5 (≈ 36.4 µM) | 25 (≈ 72.8 µM) | 6.25 (≈ 18.2 µM) | – | > 200 | > 200 | 12.5 (≈ 36.4 µM) | 50 (≈ 146 µM) | Cmax [12]: 830 ng/mL; F (Rattus norvegicus [13]): 100%; dose excreted [14]: 0%; Activity (Rattus norvegicus [15]): Non-toxic; AUC(0-inf) [16]: 1630 ng·h/mL
O=[N+]([O-])c1ccc(C2=NOC(c3ccc(N4CCOCC4)c(F)c3)C2)o1 (stereo not drawn) | 0.061 | – | – | – | – | – | – | 0.066 | – | – | – | – | 12.5 (≈ 34.6 µM) | 200 (≈ 554 µM) | 25 (≈ 69.2 µM) | 3.2 (≈ 8.86 µM) | > 200 | 200 (≈ 554 µM) | 200 (≈ 554 µM) | 200 (≈ 554 µM) | –
O=[N+]([O-])c1ccc(C2=NOC(c3ccc(N4CCSCC4)cc3)C2)o1 (stereo not drawn) | 0.013 | – | – | 9.62 | 11.4 | 2.4 | 12.6 | 0.015 | – | – | – | – | – | > 200 | – | 1.9 (≈ 5.29 µM) | > 200 | 100 (≈ 278 µM) | – | – | –
O=[N+]([O-])c1ccc(C2=NOC(c3ccc(N4CC[S+]([O-])CC4)cc3)C2)o1 (stereo not drawn) | 0.178 | – | – | 24.2 | 27.2 | 52.2 | 272 | 0.223 | – | – | – | – | 12.5 (≈ 33.3 µM) | 50 (≈ 133 µM) | 6.25 (≈ 16.6 µM) | 28.9 (≈ 77 µM) | 100 (≈ 266 µM) | 100 (≈ 266 µM) | 6.25 (≈ 16.6 µM) | 50 (≈ 133 µM) | –
CN1CCN(c2ccc(C3CC(c4ccc([N+](=O)[O-])o4)=NO3)cc2)C(=O)C1 (stereo not drawn) | 0.239 | 3.1 | 20.3 (≈ 54.8 µM) | – | – | – | – | 0.426 | Non-toxic | 36.6 | Toxic | 194 | 12.5 (≈ 33.8 µM) | 50 (≈ 135 µM) | 6.25 (≈ 16.9 µM) | 28.8 (≈ 77.8 µM) | 50 (≈ 135 µM) | 100 (≈ 270 µM) | 6.25 (≈ 16.9 µM) | 50 (≈ 135 µM) | Cmax [12]: 1190 ng/mL; F (Rattus norvegicus [13]): 58.3%; dose excreted [14]: 0.68%; Activity (Rattus norvegicus [15]): Toxic; AUC(0-inf) [16]: 960 ng·h/mL
